Measured values as given in ChEMBL document CHEMBL4622914, “Development of a bioavailable boron-containing PI-103 Bioisostere, PI-103BE” (Bioorg Med Chem Lett, 2020).

How the values were obtained:
[1] = Drug concentration in ovariectomized nu/nu mouse plasma assessed 3-(4-morpholinopyrido [3',2':4,5] furo [3,2-d] pyrimidin-2-yl)phenol at 10 mg/kg, po measured after 3 hrs by UHPLC-MS analysis; assay type: ADME, organism-based; settings: in vivo
Procedure, shortened: (§1)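 Female ovariectomized Nu/Nu mice, 4–6 weeks old, n = 5 per group. Single 10 mg/kg oral gavage in 5% DMSO/40% PEG 400/55% saline. Orbital-sinus blood was taken at 0.5, 1, 3, 8 and 24 h, one sampling per group, into EDTA. Plasma was spun at 4 °C and stored at −80 °C. The prodrug's boronic acid metabolite and phenol were quantified by C18 UHPLC–TSQ MS/MS with an acetonitrile/water 0.05% formic acid gradient.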

HeLa = test: Antiproliferative activity against human HeLa cells assessed as reduction in cell viability incubated for 4 days by coulter counter method; assay type: functional, cell-based; settings: 96 h
Procedure, shortened: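 Cancer cells were seeded at 50,000 per well in DMEM with 5% FBS. They were exposed to six compound doses for 4 days, with DMSO as vehicle control and a reference inhibitor as positive control. Cells were counted by Coulter counter. Survival ratio is treated cell number over vehicle cell number. IC50 was taken from dose–response curves. Triplicate experiments.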

[2] = Stability of compound in cell culture medium assessed as compound hydrolysis measured after 24 hrs; assay type: physicochemical
[3] = Drug concentration in ovariectomized nu/nu mouse plasma assessed (3-(4-morpholinopyrido [3',2':4,5] furo [3,2-d] pyrimidin-2-yl)phenyl)boronic acid at 10 mg/kg, ip measured after 3 hrs by UHPLC-MS analysis; assay type: ADME, organism-based; settings: in vivo
[4] = Cmax in ovariectomized nu/nu mouse assessed 3-(4-morpholinopyrido [3',2':4,5] furo [3,2-d] pyrimidin-2-yl)phenol at 10 mg/kg, po measured upto 24 hrs by UHPLC-MS analysis; assay type: ADME, organism-based; design: dose 10 mg/kg, route oral; settings: in vivo; procedure, shortened: as §1
[5] = Drug concentration in ovariectomized nu/nu mouse plasma assessed 3-(4-morpholinopyrido [3',2':4,5] furo [3,2-d] pyrimidin-2-yl)phenol at 10 mg/kg, po measured after 1 hr by UHPLC-MS analysis; assay type: ADME, organism-based; settings: in vivo; procedure, shortened: as §1
[6] = Drug concentration in ovariectomized nu/nu mouse plasma assessed (3-(4-morpholinopyrido [3',2':4,5] furo [3,2-d] pyrimidin-2-yl)phenyl)boronic acid at 10 mg/kg, ip measured after 0.5 hrs by UHPLC-MS analysis; assay type: ADME, organism-based; settings: in vivo
[7] = Tmax in ovariectomized nu/nu mouse assessed (3-(4-morpholinopyrido [3',2':4,5] furo [3,2-d] pyrimidin-2-yl)phenyl)boronic acid at 10 mg/kg, po measured upto 24 hrs by UHPLC-MS analysis; assay type: ADME, organism-based; settings: in vivo; procedure, shortened: as §1
[8] = Drug concentration in ovariectomized nu/nu mouse plasma assessed 3-(4-morpholinopyrido [3',2':4,5] furo [3,2-d] pyrimidin-2-yl)phenol at 10 mg/kg, ip measured after 0.5 hrs by UHPLC-MS analysis; assay type: ADME, organism-based; settings: in vivo
[9] = Tmax in ovariectomized nu/nu mouse assessed 3-(4-morpholinopyrido [3',2':4,5] furo [3,2-d] pyrimidin-2-yl)phenol at 10 mg/kg, po measured upto 24 hrs by UHPLC-MS analysis; assay type: ADME, organism-based; settings: in vivo; procedure, shortened: as §1
[10] = Drug concentration in ovariectomized nu/nu mouse plasma assessed 3-(4-morpholinopyrido [3',2':4,5] furo [3,2-d] pyrimidin-2-yl)phenol at 10 mg/kg, po measured after 24 hrs by UHPLC-MS analysis; assay type: ADME, organism-based; settings: in vivo; procedure, shortened: as §1
[11] = Drug concentration in ovariectomized nu/nu mouse plasma assessed (3-(4-morpholinopyrido [3',2':4,5] furo [3,2-d] pyrimidin-2-yl)phenyl)boronic acid at 10 mg/kg, po measured after 0.5 hrs by UHPLC-MS analysis; assay type: ADME, organism-based; settings: in vivo; procedure, shortened: as §1
[12] = Drug concentration in ovariectomized nu/nu mouse plasma assessed (3-(4-morpholinopyrido [3',2':4,5] furo [3,2-d] pyrimidin-2-yl)phenyl)boronic acid at 10 mg/kg, ip measured after 8 hrs by UHPLC-MS analysis; assay type: ADME, organism-based; settings: in vivo
[13] = AUC (0 to 24 hrs) in ovariectomized nu/nu mouse assessed (3-(4-morpholinopyrido [3',2':4,5] furo [3,2-d] pyrimidin-2-yl)phenyl)boronic acid at 10 mg/kg, po measured upto 24 hrs by UHPLC-MS analysis; assay type: ADME, organism-based; design: time < 24 hr, dose 10 mg/kg, route oral; settings: in vivo; procedure, shortened: as §1
[14] = Stability of compound in cell culture medium assessed as compound hydrolysis measured after 1 hr; assay type: physicochemical
[15] = Tmax in ovariectomized nu/nu mouse assessed 3-(4-morpholinopyrido [3',2':4,5] furo [3,2-d] pyrimidin-2-yl)phenol at 10 mg/kg, ip measured upto 24 hrs by UHPLC-MS analysis; assay type: ADME, organism-based; settings: in vivo
[16] = Cmax in ovariectomized nu/nu mouse assessed (3-(4-morpholinopyrido [3',2':4,5] furo [3,2-d] pyrimidin-2-yl)phenyl)boronic acid at 10 mg/kg, po measured upto 24 hrs by UHPLC-MS analysis; assay type: ADME, organism-based; design: dose 10 mg/kg, route oral; settings: in vivo; procedure, shortened: as §1
[17] = Cmax in ovariectomized nu/nu mouse assessed (3-(4-morpholinopyrido [3',2':4,5] furo [3,2-d] pyrimidin-2-yl)phenyl)boronic acid at 10 mg/kg, ip measured upto 24 hrs by UHPLC-MS analysis; assay type: ADME, organism-based; design: dose 10 mg/kg, route intraperitoneal; settings: in vivo
[18] = Tmax in ovariectomized nu/nu mouse assessed (3-(4-morpholinopyrido [3',2':4,5] furo [3,2-d] pyrimidin-2-yl)phenyl)boronic acid at 10 mg/kg, ip measured upto 24 hrs by UHPLC-MS analysis; assay type: ADME, organism-based; settings: in vivo
[19] = Drug concentration in ovariectomized nu/nu mouse plasma assessed 3-(4-morpholinopyrido [3',2':4,5] furo [3,2-d] pyrimidin-2-yl)phenol at 10 mg/kg, ip measured after 8 hrs by UHPLC-MS analysis; assay type: ADME, organism-based; settings: in vivo
[20] = Cmax in ovariectomized nu/nu mouse assessed 3-(4-morpholinopyrido [3',2':4,5] furo [3,2-d] pyrimidin-2-yl)phenol at 10 mg/kg, ip measured upto 24 hrs by UHPLC-MS analysis; assay type: ADME, organism-based; design: dose 10 mg/kg, route intraperitoneal; settings: in vivo
[21] = Drug concentration in ovariectomized nu/nu mouse plasma assessed (3-(4-morpholinopyrido [3',2':4,5] furo [3,2-d] pyrimidin-2-yl)phenyl)boronic acid at 10 mg/kg, po measured after 1 hr by UHPLC-MS analysis; assay type: ADME, organism-based; settings: in vivo; procedure, shortened: as §1

Cp [1]: 6.5 ng/mL
Drug degradation [2]: 0 µM
Cp [3]: 28 ng/mL
Cmax [4]: 8.2 ng/mL
Cp [5]: 8.2 ng/mL
Cp [6]: 30.6 ng/mL
Tmax [7]: 1 h
Cp [8]: 14.9 ng/mL
Tmax [9]: 1 h
Cp [10]: 0.7 ng/mL
Cp [11]: 402.8 ng/mL
Cp [12]: 17.2 ng/mL
AUC [13]: 8879.9 ng·h/mL
Drug degradation [14]: 0.01 µM
Tmax [15]: 0.5 h
Cmax [16]: 709.2 ng/mL
Cmax [17]: 44.5 ng/mL
Tmax [18]: 1 h
Cp [19]: 1 ng/mL
Cmax [20]: 14.9 ng/mL
Cp [21]: 709.2 ng/mL
Structure (SMILES): CC1(C)OB(c2cccc(-c3nc(N4CCOCC4)c4oc5ncccc5c4n3)c2)OC1(C)C
IC50 (HeLa): 3.82 µM
